pKi: −log10 of the molar value.
How the values were obtained:
Thymidylate synthase [1] = biological target: T1, Thymidylate synthase (Lactobacillus casei, UniProt P00469); assay: Inactivation of thymidylate synthetase measured asKi at 6.8 pH 30 degrees Celsius temp; parameters: species or system Lacticaseibacillus casei
T1 sequence (P00469 whole entry): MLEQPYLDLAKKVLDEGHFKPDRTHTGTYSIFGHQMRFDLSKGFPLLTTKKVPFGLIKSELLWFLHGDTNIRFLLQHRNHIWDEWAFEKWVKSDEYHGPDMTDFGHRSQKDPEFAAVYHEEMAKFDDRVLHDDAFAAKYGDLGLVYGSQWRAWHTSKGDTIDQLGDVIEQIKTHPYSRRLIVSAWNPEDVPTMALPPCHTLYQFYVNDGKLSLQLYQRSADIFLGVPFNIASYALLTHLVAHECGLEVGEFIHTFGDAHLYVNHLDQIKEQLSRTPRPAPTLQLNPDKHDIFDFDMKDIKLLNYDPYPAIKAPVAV
How it was run: (§1)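 L. casei (methotrexate-resistant) thymidylate synthetase, activated in 50 mM 2-mercaptoethanol, then freed of thiol on Sephadex G-25 in 0.05 M phosphate pH 6.8; 0.1–0.4 μM enzyme preincubated at 30 °C with inhibitor in 6 mM potassium phosphate pH 6.8, 3 mM MgCl2, 0.12 mM EDTA. Aliquots at 0–50 s assayed 60 s with 50 μM [5-3H]dUMP; ln % activity vs time gives kobs.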

[2] = biological target: T2, Thymidylate synthase (Lactobacillus casei) (UniProt P00469); assay: Inactivation of thymidylate synthetase measured as k2 at 6.8 pH 30 degrees Celsius temp; conditions: Lacticaseibacillus casei; how it was run: as §1
T2 sequence (whole entry): T1 sequence (P00469 whole entry)

[3] = biological target: T2, Thymidylate synthase (Lactobacillus casei); assay: Inactivation of thymidylate synthetase measur as kcat at 6.8 pH 30 degrees Celsius temp; conditions: Lacticaseibacillus casei
How it was run: (§2)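 Thymidylate synthetase from methotrexate-resistant Lactobacillus casei, activated by dialysis against 0.1 M potassium phosphate pH 6.8 with 50 mM mercaptoethanol, then freed of thiol on Sephadex G-25. Enzyme at 0.1–0.4 μM preincubated at 30 °C in 6 mM potassium phosphate pH 6.8, 3 mM MgCl2, 0.12 mM EDTA with inhibitor, with or without substrate for protection. Aliquots were taken over time and assayed.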

Thymidylate synthase [4] = biological target: T1, Thymidylate synthase; assay: Inactivation of thymidylate synthetase measured as Ki at 6.8 pH 30 degrees Celsius temp; parameters: species or system Lacticaseibacillus casei; how it was run: as §1
[5] = biological target: T2, Thymidylate synthase (Lactobacillus casei); assay: Inactivation of thymidylate synthetase measured as kcat at 6.8 pH 30 degrees Centigrade temp; conditions: Lacticaseibacillus casei; how it was run: as §1
[6] = biological target: T2, Thymidylate synthase (Lactobacillus casei); assay: Inactivation of thymidylate synthetase measured as k2 at 7 pH 24 degrees Celsius temp; conditions: Lacticaseibacillus casei
[7] = biological target: T2, Thymidylate synthase (Lactobacillus casei); assay: Inactivation of thymidylate synthetase measured as kobs at 0.6 pH 30 degrees Celsius temp; conditions: Lacticaseibacillus casei; how it was run: as §2
[8] = biological target: T2, Thymidylate synthase (Lactobacillus casei); assay: Substrate concentration measured for Inactivation of thymidylate synthetase at a dose 2.0 pH 6.8, 30 degrees Centigrade; conditions: Lacticaseibacillus casei; how it was run: as §2
[9] = biological target: T2, Thymidylate synthase (Lactobacillus casei); assay: Substrate concentration measured for Inactivation of thymidylate synthetase at a dose 0.6, pH 6.8, 30 degrees Centigrade; conditions: Lacticaseibacillus casei; how it was run: as §2
[10] = biological target: T2, Thymidylate synthase (Lactobacillus casei); assay: Inactivation of thymidylate synthetase measured as kobs at 2.0 pH 30 degrees Celsius temp; conditions: Lacticaseibacillus casei; how it was run: as §2
[11] = biological target: T2, Thymidylate synthase (Lactobacillus casei); assay: Inactivation of thymidylate synthetase measured as kobs at a dose 30.0.0 pH 6.8, 30 degrees Centigrade; conditions: Lacticaseibacillus casei; how it was run: as §1
[12] = biological target: T2, Thymidylate synthase (Lactobacillus casei); assay: Inactivation of thymidylate synthetase measured as kobs at a dose 10.0 pH 6.8, 30 degrees Centigrade; conditions: Lacticaseibacillus casei; how it was run: as §1
[13] = biological target: T2, Thymidylate synthase (Lactobacillus casei); assay: Inactivation of thymidylate synthetase measured as kobs at a dose 3.0 pH 6.8, 30 degrees Centigrade; conditions: Lacticaseibacillus casei; how it was run: as §1
[14] = biological target: T2, Thymidylate synthase (Lactobacillus casei); assay: Inactivation of thymidylate synthetase measured as kobs at a dose 1.0 pH 6.8, 30 degrees Centigrade; conditions: Lacticaseibacillus casei; how it was run: as §1
[15] = biological target: T2, Thymidylate synthase (Lactobacillus casei); assay: Inactivation of thymidylate synthetase measured as k2 at 7 pH 4 degrees Celsius temp; conditions: Lacticaseibacillus casei
[16] = biological target: T2, Thymidylate synthase (Lactobacillus casei); assay: Substrate concentration measured for Inactivation of thymidylate synthetase at a dose 10.0 pH 6.8, 30 degrees Centigrade; conditions: Lacticaseibacillus casei; how it was run: as §2
[17] = biological target: T2, Thymidylate synthase (Lactobacillus casei); assay: Inactivation of thymidylate synthetase measured as kobs at a dose 5.56, pH 6.8, 30 degrees Centigrade; conditions: Lacticaseibacillus casei; how it was run: as §2
[18] = biological target: T2, Thymidylate synthase (Lactobacillus casei); assay: Substrate concentration measured for Inactivation of thymidylate synthetase at a dose 5.56, pH 6.8, 30 degrees Centigrade; conditions: Lacticaseibacillus casei; how it was run: as §2
[19] = biological target: T2, Thymidylate synthase (Lactobacillus casei); assay: Inactivation of thymidylate synthetase measured as kobs at a dose 10.0, pH 6.8, 30 degrees Centigrade; conditions: Lacticaseibacillus casei; how it was run: as §2

O=c1[nH]c(=O)n([C@H]2C[C@H](O)[C@@H](COP(=O)(O)O)O2)cc1[N+](=O)[O-] [5-NITRO-DUMP]
pKi (Thymidylate synthase [1]): 6.30
k2 [2]: 300000 M⁻¹ s⁻¹
k cat [3]: 0.146 s⁻¹

O=C(CBr)c1cn([C@H]2C[C@H](O)[C@@H](COP(=O)(O)O)O2)c(=O)[nH]c1=O
pKi (Thymidylate synthase [4]): 5.40
k cat [5]: 0.0025 s⁻¹
k2 [2]: 600 M⁻¹ s⁻¹

NC(=O)CI
k2 [6]: 7 M⁻¹

O=C(CBr)c1cn(C2CC(O)C(OP(=O)(O)O)O2)c(=O)[nH]c1=O (centres undefined)
pKi (Thymidylate synthase [1]): 5.70
k cat [5]: 0.065 s⁻¹
k2 [2]: 32000

O=C1C=CC(=O)C=C1
k obs [7]: 0.0025 s⁻¹
Substrate [8]: 0 µM
Substrate [9]: 0 µM
k obs [10]: 0.0126 s⁻¹

O=C1C=CC(=O)C(c2ccccc2)=C1
k obs [11]: 0.078 s⁻¹
k obs [12]: 0.025 s⁻¹
k2 [2]: 2600
k obs [13]: 0.007 s⁻¹
k obs [14]: 0.0034 s⁻¹

CCN1C(=O)C=CC1=O
k2 [15]: 13 M⁻¹

O=C1C=CC(=O)C(c2cn([C@H]3C[C@H](O)[C@@H](CO)O3)c(=O)[nH]c2=O)=C1
Substrate [16]: 0 µM
k obs [17]: 0.0029 s⁻¹
Substrate [18]: 0 µM
k obs [19]: 0.0048 s⁻¹
